Experimental data published in ChEMBL document CHEMBL3352060, “Synthesis and SAR study of novel tricyclic pyrazoles as potent phosphodiesterase 10A inhibitors” (Eur J Med Chem, 2014).
pIC50: −log10 of the molar value.

What was measured:
[1] = target: T1, cAMP and cAMP-inhibited cGMP 3',5'-cyclic phosphodiesterase 10A (Homo sapiens, UniProt Q9Y233); test: Inhibition of human PDE10A (amino acids 14 to 779) using [3H]-labelled cyclic nucleotide as substrate after 1 hr b beta counting
Procedure, shortened: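 PDE10A expressed in baculovirus-infected Sf9 cells (27 °C, harvested at 72 h), lysed in Tris/MgCl2/triton buffer and partially purified on Q sepharose. Reactions contained enzyme sufficient to convert 20–25% of substrate, 50 mM HEPES pH 7.6, 10 mM MgCl2, 0.02% Tween20, 0.1 mg/ml BSA, 3H-cAMP at 5 nM final and varying inhibitor levels. Signal was counted by Microbeta, activity was normalized to an uninhibited control (100%), and IC50 values were derived.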

[2] = target: Dual specificity calcium/calmodulin-dependent 3',5'-cyclic nucleotide phosphodiesterase 1C (Homo sapiens) (UniProt Q14123); test: Inhibition of PDE1C (unknown origin) at 10 uM
[3] = target: cGMP-dependent 3',5'-cyclic phosphodiesterase (Homo sapiens) (UniProt O00408); test: Inhibition of PDE2A (unknown origin) at 10 uM
[4] = target: cGMP-inhibited 3',5'-cyclic phosphodiesterase 3A (Homo sapiens) (UniProt Q14432); test: Inhibition of PDE3A (unknown origin) at 10 uM
[5] = target: 3',5'-cyclic-AMP phosphodiesterase 4D (Homo sapiens) (UniProt Q08499); test: Inhibition of PDE4D (unknown origin) at 10 uM
[6] = target: cGMP-specific 3',5'-cyclic phosphodiesterase (Homo sapiens) (UniProt O76074); test: Inhibition of PDE5A (unknown origin) at 10 uM
[7] = target: 3',5'-cyclic-AMP phosphodiesterase 7B (Homo sapiens) (UniProt Q9NP56); test: Inhibition of PDE7B (unknown origin) at 10 uM
[8] = target: High affinity cAMP-specific and IBMX-insensitive 3',5'-cyclic phosphodiesterase 8A (Homo sapiens) (UniProt O60658); test: Inhibition of PDE8A (unknown origin) at 10 uM
[9] = target: High affinity cGMP-specific 3',5'-cyclic phosphodiesterase 9A (Homo sapiens) (UniProt O76083); test: Inhibition of PDE9A (unknown origin) at 10 uM
[10] = target: T1, cAMP and cAMP-inhibited cGMP 3',5'-cyclic phosphodiesterase 10A; test: Inhibition of PDE10A (unknown origin) at 2 uM
[11] = target: Dual 3',5'-cyclic-AMP and -GMP phosphodiesterase 11A (Homo sapiens) (UniProt Q9HCR9); test: Inhibition of PDE11A (unknown origin) at 10 uM
[12] = target: T1, cAMP and cAMP-inhibited cGMP 3',5'-cyclic phosphodiesterase 10A; test: Inhibition of PDE10A (unknown origin) at 10 uM
[13] = target: Dual 3',5'-cyclic-AMP and -GMP phosphodiesterase 11A (Homo sapiens) (UniProt Q9HCR9); test: Inhibition of PDE11A (unknown origin) at 2 uM
[14] = tested on: MDCK; test: Apparent permeability across apical to basolateral side in MDCK cells expressing MDR1 (unknown origin); parameters: unit not given here; settings: dog

Sequence of cGMP-dependent 3',5'-cyclic phosphodiesterase (Homo sapiens) (O00408 whole entry): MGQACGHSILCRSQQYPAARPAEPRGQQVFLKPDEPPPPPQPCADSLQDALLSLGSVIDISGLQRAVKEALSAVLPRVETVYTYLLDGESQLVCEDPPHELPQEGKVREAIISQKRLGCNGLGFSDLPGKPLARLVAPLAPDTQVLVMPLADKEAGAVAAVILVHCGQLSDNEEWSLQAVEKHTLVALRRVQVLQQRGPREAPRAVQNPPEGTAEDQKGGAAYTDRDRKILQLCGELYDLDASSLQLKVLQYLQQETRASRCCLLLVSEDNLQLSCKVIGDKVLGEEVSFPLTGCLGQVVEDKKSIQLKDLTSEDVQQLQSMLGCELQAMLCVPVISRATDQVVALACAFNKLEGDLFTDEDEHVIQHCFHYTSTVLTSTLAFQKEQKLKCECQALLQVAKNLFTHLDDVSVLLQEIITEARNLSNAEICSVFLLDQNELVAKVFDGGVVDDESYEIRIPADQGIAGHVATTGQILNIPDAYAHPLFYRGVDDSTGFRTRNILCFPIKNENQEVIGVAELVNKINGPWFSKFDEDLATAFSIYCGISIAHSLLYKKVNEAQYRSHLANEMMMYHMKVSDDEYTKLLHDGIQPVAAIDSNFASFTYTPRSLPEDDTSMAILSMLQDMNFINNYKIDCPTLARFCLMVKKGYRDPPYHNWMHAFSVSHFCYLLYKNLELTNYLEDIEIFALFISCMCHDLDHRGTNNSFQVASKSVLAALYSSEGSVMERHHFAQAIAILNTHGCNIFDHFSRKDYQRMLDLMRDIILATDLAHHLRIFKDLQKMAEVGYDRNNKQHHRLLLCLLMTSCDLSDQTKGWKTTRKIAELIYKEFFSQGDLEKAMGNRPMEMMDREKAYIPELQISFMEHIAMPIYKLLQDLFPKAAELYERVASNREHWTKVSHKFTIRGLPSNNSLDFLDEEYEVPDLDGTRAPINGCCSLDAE
Sequence of 3',5'-cyclic-AMP phosphodiesterase 4D (Homo sapiens) (Q08499 whole entry): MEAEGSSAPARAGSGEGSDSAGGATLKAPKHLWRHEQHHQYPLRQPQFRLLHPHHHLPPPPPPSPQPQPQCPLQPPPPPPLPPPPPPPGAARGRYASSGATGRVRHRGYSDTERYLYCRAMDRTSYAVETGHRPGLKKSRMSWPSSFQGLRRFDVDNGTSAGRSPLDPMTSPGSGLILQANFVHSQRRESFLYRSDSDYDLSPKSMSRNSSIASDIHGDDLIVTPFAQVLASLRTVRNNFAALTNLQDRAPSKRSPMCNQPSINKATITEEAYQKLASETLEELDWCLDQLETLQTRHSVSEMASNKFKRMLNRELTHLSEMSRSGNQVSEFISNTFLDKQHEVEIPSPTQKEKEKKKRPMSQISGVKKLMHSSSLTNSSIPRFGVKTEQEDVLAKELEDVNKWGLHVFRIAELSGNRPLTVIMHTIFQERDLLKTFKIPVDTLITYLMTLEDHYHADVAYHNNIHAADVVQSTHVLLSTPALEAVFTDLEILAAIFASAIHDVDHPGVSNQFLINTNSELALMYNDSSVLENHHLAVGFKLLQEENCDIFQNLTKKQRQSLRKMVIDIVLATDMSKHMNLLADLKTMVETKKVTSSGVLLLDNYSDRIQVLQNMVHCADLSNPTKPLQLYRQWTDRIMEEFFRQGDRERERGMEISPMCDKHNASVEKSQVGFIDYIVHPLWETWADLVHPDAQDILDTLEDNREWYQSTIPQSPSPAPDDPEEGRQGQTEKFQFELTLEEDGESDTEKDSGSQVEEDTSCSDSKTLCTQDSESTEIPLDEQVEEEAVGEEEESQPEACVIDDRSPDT
Sequence of High affinity cGMP-specific 3',5'-cyclic phosphodiesterase 9A (Homo sapiens) (O76083 whole entry): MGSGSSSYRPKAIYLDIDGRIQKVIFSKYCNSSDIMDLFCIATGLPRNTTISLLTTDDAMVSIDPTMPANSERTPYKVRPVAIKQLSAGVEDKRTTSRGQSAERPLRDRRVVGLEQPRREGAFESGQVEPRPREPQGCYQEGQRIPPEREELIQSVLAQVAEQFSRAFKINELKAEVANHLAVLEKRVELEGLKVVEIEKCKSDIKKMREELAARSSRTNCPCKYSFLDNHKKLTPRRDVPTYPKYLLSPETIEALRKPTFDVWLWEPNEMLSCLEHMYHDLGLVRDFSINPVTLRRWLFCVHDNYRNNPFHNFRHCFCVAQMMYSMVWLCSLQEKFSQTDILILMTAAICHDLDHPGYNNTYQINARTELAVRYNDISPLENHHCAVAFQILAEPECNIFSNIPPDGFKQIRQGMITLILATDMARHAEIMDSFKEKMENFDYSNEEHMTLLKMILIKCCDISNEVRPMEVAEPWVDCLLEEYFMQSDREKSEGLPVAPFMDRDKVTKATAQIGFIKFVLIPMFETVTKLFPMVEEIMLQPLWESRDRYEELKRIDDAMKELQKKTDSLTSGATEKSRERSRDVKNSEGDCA
Sequence of 3',5'-cyclic-AMP phosphodiesterase 7B (Homo sapiens) (Q9NP56 whole entry): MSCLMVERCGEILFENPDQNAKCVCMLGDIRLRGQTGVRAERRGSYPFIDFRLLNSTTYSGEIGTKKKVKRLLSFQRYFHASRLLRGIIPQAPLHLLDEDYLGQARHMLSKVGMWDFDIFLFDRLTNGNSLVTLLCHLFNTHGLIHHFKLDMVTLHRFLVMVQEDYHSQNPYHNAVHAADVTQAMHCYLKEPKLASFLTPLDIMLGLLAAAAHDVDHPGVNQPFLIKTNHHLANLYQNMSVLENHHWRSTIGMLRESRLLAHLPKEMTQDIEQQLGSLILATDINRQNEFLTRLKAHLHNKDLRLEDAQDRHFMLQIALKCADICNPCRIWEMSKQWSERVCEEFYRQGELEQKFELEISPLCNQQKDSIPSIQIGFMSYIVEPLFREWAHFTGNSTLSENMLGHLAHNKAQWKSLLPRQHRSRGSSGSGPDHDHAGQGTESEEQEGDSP
Sequence of cGMP-inhibited 3',5'-cyclic phosphodiesterase 3A (Homo sapiens) (Q14432 whole entry): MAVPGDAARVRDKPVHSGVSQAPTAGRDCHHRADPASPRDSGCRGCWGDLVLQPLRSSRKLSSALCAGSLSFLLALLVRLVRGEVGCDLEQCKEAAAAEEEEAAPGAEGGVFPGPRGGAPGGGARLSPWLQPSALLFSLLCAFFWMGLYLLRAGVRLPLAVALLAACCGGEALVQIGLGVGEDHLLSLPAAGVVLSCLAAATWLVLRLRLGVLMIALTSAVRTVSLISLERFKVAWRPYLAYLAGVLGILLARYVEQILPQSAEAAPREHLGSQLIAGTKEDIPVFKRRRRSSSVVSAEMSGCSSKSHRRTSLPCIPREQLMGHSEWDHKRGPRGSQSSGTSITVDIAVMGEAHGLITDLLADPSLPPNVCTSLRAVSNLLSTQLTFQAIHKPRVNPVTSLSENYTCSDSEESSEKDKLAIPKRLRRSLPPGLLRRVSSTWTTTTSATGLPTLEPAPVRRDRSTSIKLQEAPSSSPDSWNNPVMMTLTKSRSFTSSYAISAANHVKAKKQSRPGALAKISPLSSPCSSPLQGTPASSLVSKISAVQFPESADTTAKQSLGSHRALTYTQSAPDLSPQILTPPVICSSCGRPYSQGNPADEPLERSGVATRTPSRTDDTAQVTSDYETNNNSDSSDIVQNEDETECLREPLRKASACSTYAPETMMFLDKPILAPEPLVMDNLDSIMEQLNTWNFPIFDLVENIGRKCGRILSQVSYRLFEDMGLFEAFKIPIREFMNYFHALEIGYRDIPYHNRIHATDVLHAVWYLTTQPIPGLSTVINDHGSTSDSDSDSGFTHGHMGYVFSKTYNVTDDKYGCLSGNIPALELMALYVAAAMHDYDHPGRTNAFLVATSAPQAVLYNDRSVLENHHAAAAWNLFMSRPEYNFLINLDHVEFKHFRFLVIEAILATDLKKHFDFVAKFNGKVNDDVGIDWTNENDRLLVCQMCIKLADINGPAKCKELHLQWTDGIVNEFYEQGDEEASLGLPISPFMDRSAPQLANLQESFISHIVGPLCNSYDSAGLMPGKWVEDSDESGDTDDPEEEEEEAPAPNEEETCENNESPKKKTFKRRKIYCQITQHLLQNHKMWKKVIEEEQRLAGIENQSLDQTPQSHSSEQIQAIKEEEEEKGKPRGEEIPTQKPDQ
Sequence of High affinity cAMP-specific and IBMX-insensitive 3',5'-cyclic phosphodiesterase 8A (Homo sapiens) (O60658 whole entry): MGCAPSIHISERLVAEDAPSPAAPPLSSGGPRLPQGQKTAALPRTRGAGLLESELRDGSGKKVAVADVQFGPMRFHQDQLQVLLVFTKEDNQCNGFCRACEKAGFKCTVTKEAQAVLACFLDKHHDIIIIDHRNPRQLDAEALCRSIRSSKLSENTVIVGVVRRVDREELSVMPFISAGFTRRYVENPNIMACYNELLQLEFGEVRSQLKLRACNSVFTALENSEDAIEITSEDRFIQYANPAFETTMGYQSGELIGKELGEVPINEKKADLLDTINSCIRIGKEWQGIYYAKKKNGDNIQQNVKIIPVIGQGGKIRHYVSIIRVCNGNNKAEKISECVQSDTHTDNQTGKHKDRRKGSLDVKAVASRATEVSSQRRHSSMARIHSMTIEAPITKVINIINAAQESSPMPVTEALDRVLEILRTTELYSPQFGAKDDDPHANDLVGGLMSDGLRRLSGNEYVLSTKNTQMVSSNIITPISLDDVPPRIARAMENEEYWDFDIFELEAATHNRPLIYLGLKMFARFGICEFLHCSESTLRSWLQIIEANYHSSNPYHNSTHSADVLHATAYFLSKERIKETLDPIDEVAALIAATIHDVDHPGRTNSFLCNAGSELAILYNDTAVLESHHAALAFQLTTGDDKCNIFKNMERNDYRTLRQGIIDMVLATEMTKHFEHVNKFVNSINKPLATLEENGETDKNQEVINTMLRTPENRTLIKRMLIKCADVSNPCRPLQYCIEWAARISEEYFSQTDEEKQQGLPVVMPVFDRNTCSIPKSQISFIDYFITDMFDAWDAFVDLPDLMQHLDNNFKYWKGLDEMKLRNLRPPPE

Compound `Cc1cc2c3cnccc3cc(CCc3nc4ccccc4n3C)n2n1` has a pIC50 [1] of 6.32, an inhibition [2] of 10% and an inhibition [3] of 54%. For the same compound, the inhibition [4] was 30%, the inhibition [5] was 15% and the inhibition [6] was 39%. For the same compound, the inhibition [7] was -3%, the inhibition [8] was 46% and the inhibition [9] was 15%. It also gave an inhibition [10] of 79% and an inhibition [11] of 1%.

In the case of `Cc1cc2c3ccccc3cc(CCc3nc4ccccc4n3C)n2n1`, the pIC50 [1] was 6.00, the inhibition [2] was -7% and the inhibition [3] was 8%. The inhibition [4] was 15%, the inhibition [5] was 11% and the inhibition [6] was 20%. The inhibition [7] was 11%, the inhibition [8] was 36% and the inhibition [9] was 10%. For the same compound, the inhibition [12] was 77%, the inhibition [13] was 12% and the “Papp A-B” value [14] was 1.1.

Compound `Cn1cc(-c2ccccc2)nc1CCc1cc2ncccc2c2cc(C(F)(F)F)nn12` has a pIC50 [1] of 6.72, an inhibition [2] of -3% and an inhibition [3] of 13%. For the same compound, the inhibition [4] was 28%, the inhibition [5] was 44% and the inhibition [6] was 33%. It also gave an inhibition [7] of 41%, an inhibition [8] of 31% and an inhibition [9] of 8%. The inhibition [12] was 101%, the inhibition [13] was 25% and the “Papp A-B” value [14] was 3.1.

`Cc1cc2c3ccncc3cc(CCc3nc(-c4ccccc4)cn3C)n2n1` showed a pIC50 [1] of 7.40, an inhibition [2] of 24% and an inhibition [3] of 17%. It also gave an inhibition [4] of 49%, an inhibition [5] of 68% and an inhibition [6] of 59%. For the same compound, the inhibition [7] was 53%, the inhibition [8] was 37% and the inhibition [9] was 12%. For the same compound, the inhibition [12] was 102%, the inhibition [13] was 37% and the “Papp A-B” value [14] was 11.7.

`CCOC(=O)c1cc2c3cccnc3cc(CCc3nc4ccccc4n3C)n2n1` showed a pIC50 [1] of 5.89, an inhibition [2] of 27% and an inhibition [3] of 20%. It also gave an inhibition [4] of 1%, an inhibition [5] of 24% and an inhibition [6] of 38%. The inhibition [7] was 17%, the inhibition [8] was -6% and the inhibition [9] was -2%. It also gave an inhibition [10] of 73% and an inhibition [11] of 10%.

In the case of `Cc1cc2c3cnccc3cc(CCc3nc(-c4ccccc4)cn3C)n2n1`, the pIC50 [1] was 7.26, the inhibition [2] was 11% and the inhibition [3] was 20%. For the same compound, the inhibition [4] was 13%, the inhibition [5] was 25% and the inhibition [6] was 15%. It also gave an inhibition [7] of 41%, an inhibition [8] of 25% and an inhibition [9] of 53%. The inhibition [10] was 100% and the inhibition [11] was 7%.

In the case of `Cc1cc2c3cccnc3cc(CCc3nc4ccccc4n3C)n2n1`, the pIC50 [1] was 6.77, the inhibition [2] was 28% and the inhibition [3] was 55%. For the same compound, the inhibition [4] was 16%, the inhibition [5] was 23% and the inhibition [6] was 67%. It also gave an inhibition [7] of 27%, an inhibition [8] of 13% and an inhibition [9] of 21%. For the same compound, the inhibition [10] was 93% and the inhibition [11] was 43%.

For `CCOC(=O)c1cc2c3cccnc3cc(CCc3nc(-c4ccccc4)cn3C)n2n1`, the pIC50 [1] was 6.66, the inhibition [3] was 44% and the inhibition [4] was 13%. The inhibition [5] was 45%, the inhibition [6] was 13% and the inhibition [7] was -4%. The inhibition [8] was 46%, the inhibition [9] was 20% and the inhibition [10] was 88%. For the same compound, the inhibition [11] was 7%.

For `COCc1cc2c3cccnc3cc(CCc3nc(-c4ccccc4)cn3C)n2n1`, the pIC50 [1] was 7.38, the inhibition [2] was 7% and the inhibition [3] was 69%. The inhibition [4] was 51%, the inhibition [5] was 58% and the inhibition [6] was 38%. It also gave an inhibition [7] of 47%, an inhibition [8] of 29% and an inhibition [9] of 15%. For the same compound, the inhibition [12] was 106%, the inhibition [13] was 70% and the “Papp A-B” value [14] was 17.8.

`Cc1cc2c3ccccc3cc(CCc3nc(-c4ccccc4)cn3C)n2n1` gave a pIC50 [1] of 6.05, an inhibition [2] of -1% and an inhibition [3] of 14%. It also gave an inhibition [4] of 20%, an inhibition [5] of 12% and an inhibition [7] of 13%. For the same compound, the inhibition [8] was 17%, the inhibition [12] was 72% and the inhibition [13] was 13%. The “Papp A-B” value [14] was 3.1.

In the case of `Cc1cc2c3cccnc3cc(CCc3nc(-c4ccccc4)cn3C)n2n1`, the pIC50 [1] was 7.40, the inhibition [2] was 15% and the inhibition [3] was 28%. It also gave an inhibition [4] of 5%, an inhibition [5] of 38% and an inhibition [6] of 35%. For the same compound, the inhibition [7] was 18%, the inhibition [8] was 16% and the inhibition [9] was 5%. The inhibition [10] was 102% and the inhibition [11] was 34%.
